Values after ≈ are worked out from the molar mass of the structure shown.
Key:
Rattus norvegicus [1] = assay: Tested for hypolipidemic activity in male rats, cholesterol was determined in serum at 10 mg/kg; format: functional
Method in brief: (§1)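 Groups of eight male Wistar rats (200–230 g) dosed orally in PEG 400, either daily for 7 days (killed 24 h after the last dose) or for 4 days with a second dose on day 4 (killed 16 h later). Fasted 16 h. Paired sera pooled, lipoproteins separated by ultracentrifugation (1.006 and 1.040 g/cm³), HDL taken as the infranatant. Cholesterol measured enzymatically; % vs vehicle, mean ± SEM of four pools.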

Rattus norvegicus [2] = assay: Hypolipidemic activity was determined in male rats, and high-density lipoprotein level was determined at 10 mg/kg; format: functional
Method in brief: (§2)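 Male Wistar rats (200–230 g), eight per group, were dosed orally in PEG 400 at 8 a.m. for 4 days, plus a second dose at 4 p.m. on day 4. Rats were fasted 16 h and killed 16 h after the last dose. Sera from pairs of rats were pooled. LDL (up to 1.040 g/cm³) was separated by ultracentrifugation and the HDL infranatant taken. Cholesterol was measured enzymatically. Results are % versus vehicle control, mean ± SEM of four pools, Student's t test.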

Rattus norvegicus [3] = assay: Hypolipidemic activity was determined in male rats, and low-density lipoprotein level was determined at 10 mg/kg; format: functional; method in brief: as §2
Staphylococcus aureus = assay: Antibacterial activity against Staphylococcus aureus 10B; format: functional
Method in brief: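 Agar dilution on DST agar with 2-fold drug dilutions. Inoculum of 10⁴ viable S. aureus 10B was taken from liquid-nitrogen stock, thawed 30 min and not subcultured. It was applied by multipoint replicator and incubated overnight at 37 °C. MIC is the lowest concentration inhibiting growth relative to control cultures.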

Rattus norvegicus [4] = assay: Tested for hypolipidemic activity in male rats, cholesterol was determined in serum at 20 mg/kg; format: functional; method in brief: as §1
Rattus norvegicus [5] = assay: Hypolipidemic activity was determined in male rats, and high-density lipoprotein level was determined at 20 mg/kg; format: functional; method in brief: as §2
Rattus norvegicus [6] = assay: Hypolipidemic activity was determined in male rats, and low-density lipoprotein level was determined at 20 mg/kg; format: functional; method in brief: as §2
[7] = Inhibitory activity against RNA polymerase was determined; set-up: species or system Escherichia coli
Method in brief: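 E. coli DNA-dependent RNA polymerase inhibition measured in vitro on ether-extracted, permeabilized E. coli cells.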

Structure (SMILES)	Activity (Rattus norvegicus [1]) [%]	Activity (Rattus norvegicus [2]) [%]	Activity (Rattus norvegicus [3]) [%]	MIC (Staphylococcus aureus) [µg/mL]	Activity (Rattus norvegicus [4]) [%]	Activity (Rattus norvegicus [5]) [%]	Activity (Rattus norvegicus [6]) [%]	IC50 [7] [µg/mL]
COC1/C=C/OC2(C)Oc3c(C)c(O)c4c(O)c(c(N5CCN(Cc6c(C)cc(C)cc6C)CC5)c(O)c4c3C2=O)NC(=O)/C(C)=C\C=C\C(C)C(OC(C)=O)C(C)C(OC(C)=O)C(C)C(OC(C)=O)C1C (stereo not drawn)	-24	-24	-19	4 (≈ 4.01 µM)	–	–	–	–
CCC1CCN(c2c3c(O)c4c(O)c(C)c5c(c4c2O)C(=O)C(C)(O/C=C/C(OC)C(C)C(OC(C)=O)C(C)C(O)C(C)C(O)C(C)/C=C/C=C(/C)C(=O)N3)O5)CC1 (stereo not drawn)	–	–	–	< 0.1	-57	-61	-51	–
CC(=O)OC1C(C)C2/C=C/OC3(C)Oc4c(C)c(O)c5c(O)c(c(N6CCN(Cc7c(C)cc(C)cc7C)CC6)c(O)c5c4C3=O)NC(=O)/C(C)=C\C=C\C(C)C(O)C(C)C(O2)C1C (stereo not drawn)	0	-4	-9	> 128	–	–	–	> 100

— ChEMBL document CHEMBL1125042, “Hypolipidemic activity of rifamycin derivatives” (J Med Chem, 1990)
